Experimental data taken from ChEMBL document CHEMBL1817584, “Synthesis of novel fluconazoliums and their evaluation for antibacterial and antifungal activities” (2011).

Assays:
Assay type in all cases: functional
[1] = test system: Bacillus subtilis; assay: Antibacterial activity against Bacillus subtilis ATCC 21216 after 24 hrs by twofold serial dilution method; settings: ATCC 21216, 24 h
How it was run: (§1)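 Each bacterial suspension was adjusted with sterile saline to 1 × 10⁵ CFU. Compounds were first dissolved in DMSO as stock solutions, then diluted in Mueller–Hinton broth in twofold steps (8, 4, 2, 1, 0.5, 0.25). Dilutions were inoculated and incubated at 37 °C for 24 h, and MIC was read. DMSO plus inoculum without drug served as a solvent control.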

[2] = test system: Candida albicans; assay: Antifungal activity against Candida albicans ATCC 76615 after 24 hrs by twofold serial dilution method; settings: ATCC 76615, 24 h
How it was run: (§2)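 A fungal spore suspension was made in sterile distilled water from a 1-day-old culture grown on Sabouraud agar, then tested against serial dilutions of compounds (DMSO stocks) to determine MIC.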

[3] = test system: Staphylococcus aureus; assay: Ratio of Norfloxacin MIC to compound MIC for Staphylococcus aureus ATCC 6538
[4] = test system: Staphylococcus aureus; assay: Antibacterial activity against methicillin-resistant Staphylococcus aureus N315 after 24 hrs by twofold serial dilution method; settings: N315, 24 h
How it was run: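 Compounds were dissolved in DMSO as stock, then diluted twofold in Mueller–Hinton broth. Chloromycin and norfloxacin were run as reference drugs. The inoculum was adjusted in sterile saline to 1 × 10⁵ CFU, and a DMSO-plus-inoculum well served as solvent control. Plates were incubated at 37 °C for 24 h and read as MIC.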

[5] = test system: Bacillus; assay: Antibacterial activity against Bacillus proteus ATCC 13315 after 24 hrs by twofold serial dilution method; settings: ATCC 13315, 24 h; how it was run: as §1
[6] = test system: Escherichia coli; assay: Antibacterial activity against Escherichia coli ATCC 8099 after 24 hrs by twofold serial dilution method; settings: ATCC 8099, 24 h; how it was run: as §1
[7] = test system: Staphylococcus aureus; assay: Antibacterial activity against Staphylococcus aureus ATCC 6538 after 24 hrs by twofold serial dilution method; settings: ATCC 6538, 24 h; how it was run: as §1
[8] = test system: Staphylococcus aureus; assay: Ratio of Chloromycin MIC to compound MIC for Staphylococcus aureus ATCC 6538
[9] = test system: Aspergillus fumigatus; assay: Antifungal activity against Aspergillus fumigatus ATCC 96918 after 24 hrs by twofold serial dilution method; settings: ATCC 96918, 24 h; how it was run: as §2
[10] = test system: Pseudomonas aeruginosa; assay: Antibacterial activity against Pseudomonas aeruginosa ATCC 27853 after 24 hrs by twofold serial dilution method; settings: ATCC 27853, 24 h; how it was run: as §1
[11] = test system: Bacillus subtilis; assay: Ratio of Chloromycin MIC to compound MIC for Bacillus subtilis ATCC 21216
[12] = test system: Pseudomonas aeruginosa; assay: Ratio of Chloromycin MIC to compound MIC for Pseudomonas aeruginosa ATCC 27853
[13] = test system: Escherichia coli; assay: Ratio of Chloromycin MIC to compound MIC for Escherichia coli ATCC 8099
[14] = test system: Bacillus; assay: Ratio of Chloromycin MIC to compound MIC for Bacillus proteus ATCC 13315

Compound | MIC [1] | MIC [2] | Ratio [3] | MIC [4] | MIC [5] | MIC [6] | MIC [7] | Ratio [8] | MIC [9] | MIC [10] | Ratio [11] | Ratio [12] | Ratio [13] | Ratio [14]
CCCCCCCC[n+]1cnn(CC(O)(Cn2c[n+](CCCCCCCC)cn2)c2ccc(F)cc2F)c1.[Br-].[Br-] | 32 µg/mL | 2 µg/mL | 8 | 8 µg/mL | 64 µg/mL | 1 µg/mL | 1 µg/mL | 64 | 128 µg/mL | 8 µg/mL | – | – | – | –
OC(Cn1c[n+](CCOc2ccc3ccccc3c2)cn1)(Cn1c[n+](CCOc2ccc3ccccc3c2)cn1)c1ccc(F)cc1F.[Br-].[Br-] | 64 µg/mL | 8 µg/mL | – | 32 µg/mL | 4 µg/mL | 2 µg/mL | 4 µg/mL | 4 | 128 µg/mL | 8 µg/mL | 4 | 4 | 4 | 4
